From article PMC4871731 (Nature chemical biology, 2016)
Peptide text beside a SMILES is read from it. * marks the point of attachment. Cbz = O=C(OCc1ccccc1)*

Experiments:
human CLRN1^N48K [1] = biological target: T1, human CLRN1^N48K (Homo sapiens, UniProt P58418, N48K); assay: Combined treatment with cycloheximide and washout; assay type: cell-based; conditions: for levels of CLRN1^N48K after 6 h treatment (T0): D6 cells, vs DMSO, bortezomib 50 nM, MG132 50 µM, O03 16.8 µM
T1 sequence (P58418 1-232 N48K): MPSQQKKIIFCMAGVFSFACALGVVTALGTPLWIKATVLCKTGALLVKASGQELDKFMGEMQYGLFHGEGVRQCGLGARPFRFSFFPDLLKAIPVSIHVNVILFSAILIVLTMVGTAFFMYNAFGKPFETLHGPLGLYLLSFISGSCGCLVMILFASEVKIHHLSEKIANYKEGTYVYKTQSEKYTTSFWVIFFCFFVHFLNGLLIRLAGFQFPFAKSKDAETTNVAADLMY
Summary of the method: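 D6 cells at 70% confluency were treated 6 h with bortezomib (50 nM), MG132 (50 µM) or test compound (16.8 µM); […]. Cells were then cultured 6 h more in 100 µM cycloheximide with or without the same agent. In the washout arm, compound-pretreated cells were washed and held 6 h in cycloheximide without compound. Read-out was CLRN1N48K by immunoblot.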

[2] = system: DsRed-Express-DR (reporter for proteasome-mediated protein degradation); assay: Dual color; assay type: cell-based; conditions: 16.8 µM test compound or 50 nM bortezomib, 24 h, vs no treatment
Summary of the method: (§1)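 Cell line stably co-expressing CLRN1N48K-Venus-1D4 and DsRed-Express-DR, grown to 70% confluency. Treatment was 16.8 µM test compound in triplicate for 24 h, with 50 nM bortezomib as positive and DMSO as negative control. Cells were fixed in 4% formaldehyde, washed with PBS and imaged by inverted fluorescence microscopy. Venus and DsRed intensities were quantified in 15 equal-sized cell-containing regions per well, three wells per treatment.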

human CLRN1^N48K [3] = biological target: T1, human CLRN1^N48K; assay: Automated HTS, D6 cell-based immunofluorescence assay; conditions: D6 cell line, 25 nM
Summary of the method: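 Primary screen of about 50,000 library compounds. Cells were fixed in 4% formaldehyde for 20 min, washed with PBST and stained with anti-HA for 90 min at room temperature. Fluorescence intensity per cell area came from six images per well and was normalised per plate to bortezomib and untreated controls to give percent activity.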

human CLRN1^N48K [4] = biological target: T1, human CLRN1^N48K; assay: Immunoblotting of CLRN1N48K in D6 cells; assay type: cell-based; conditions: 24 h, O03 16.8 µM, B03 16.8 and 1.68 µM, bortezomib 50 nM
Summary of the method: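 D6 cells at 70% confluency were treated for 24 h with bortezomib (50 nM) or test compounds at 16.8 µM (one also at 1.68 µM), with DMSO at 0.25% (v/v) final. Lysates were then immunoblotted for CLRN1N48K.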

CLRN1 mRNA = assay: Reverse transcription and quantitative PCR in D6 cells; assay type: cell-based, human; conditions: 24 h, O03 16.8 µM, bortezomib 50 nM
Summary of the method: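 D6 cells at 70% confluency were treated in triplicate for 24 h with 50 nM bortezomib, 16.8 µM test compound, or 0.25% DMSO. Total RNA was isolated with TRIzol. 5 µg RNA was DNase I-treated and reverse-transcribed with M-MLV using a mix of dT12, dT15 and dT18 primers (10 µM each), followed by quantitative PCR.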

human CLRN1^N48K-Venus = assay: Dual color; assay type: cell-based; conditions: 16.8 µM test compound or 50 nM bortezomib, 24 h, vs no treatment
Summary of the method: as §1

human CLRN1^N48K [5] = biological target: T1, human CLRN1^N48K; assay: Effect of HSP90 inhibition on CLRN1N48K expression; assay type: cell-based; conditions: D6 cells, 17-AAG 20 µM applied alone
Summary of the method: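 D6 cells were treated for 24 h with 20 µM 17-AAG, test compound (2.90 µM), 50 nM bortezomib, or DMSO vehicle. In one arm, cells were pre-incubated 6 h with 17-AAG before test compound was added for 24 h. Cells were then harvested for CLRN1N48K immunoblotting.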

## C[C@@H]1C[C@@H]([C@H](O)CC2CC(=O)NC(=O)C2)C(=O)[C@@H](C)C1 [cycloheximide]
Human CLRN1^N48K [1]; 100 µM cycloheximide
  synthesis of CLRN1^N48K: confirmed to inhibit the synthesis of CLRN1^N48K

## CC(C)C[C@@H](C=O)NC(=O)[C@H](CC(C)C)NC(=O)[C@H](CC(C)C)NC(=O)OCc1ccccc1 [MG132] (Cbz-Leu-Leu-Leu-aldehyde)
Human CLRN1^N48K [1]
  levels of CLRN1^N48K after 6 h treatment (T0): increased levels of CLRN1^N48K

## CC(C)C[C@H](NC(=O)[C@H](Cc1ccccc1)NC(=O)c1cnccn1)B(O)O [bortezomib]
[2]
  DsRed fluorescence: increased both Venus and DsRed
Human CLRN1^N48K [3]
  amount of CLRN1^N48K: increased amount
Human CLRN1^N48K [4]
  CLRN1^N48K level by immunoblotting: increased dramatically
CLRN1 mRNA
  CLRN1^N48K mRNA level: not affected
Human CLRN1^N48K [1]; 6 h compound, washout, then 6 h with cycloheximide without compound
  stability of CLRN1^N48K after washout: effective in stabilizing and protecting CLRN1^N48K from degradation
Human CLRN1^N48K [1]
  levels of CLRN1^N48K after 6 h treatment (T0): increased levels of CLRN1^N48K
Human CLRN1^N48K-Venus
  Venus fluorescence: increased both Venus and DsRed

## C=CCNC1=C2C[C@@H](C)C[C@H](OC)[C@H](O)[C@@H](C)/C=C(\C)[C@H](OC(N)=O)[C@@H](OC)/C=C\C=C(/C)C(=O)NC(=CC1=O)C2=O [17-AAG, 17-N-allylamino-17-demethoxygeldanamycin]
Human CLRN1^N48K [5]
  amount of CLRN1^N48K: did not alter the amount of CLRN1^N48K
